Data as given in ChEMBL document CHEMBL1127686, “Synthesis of selective non-Ca(2+)-mobilizing inhibitors of D-myo-inositol 1,4,5-trisphosphate 5-phosphatase” (J Med Chem, 1994).
Where “and” joins values, the source holds several entries; their conditions need not be identical. Equal values may be shown once.

Assays:
[1] = Tested for binding affinity against Ins(1,4,5)-P3 5-phosphatase; parameters: species or system Homo sapiens
[2] = Tested for binding affinity against human erythrocyte 5-phosphatase
[3] = Competitive inhibition of Inositol 1,4,5-trisphosphate 5-phosphatase; parameters: species or system Homo sapiens
[4] = (§1) Competitive inhibition of human erythrocyte membrane Ins(1,4,5)P3 5-phosphatase
Outline: (§2)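 Ins(1,4,5)P3 5-phosphatase from human erythrocyte membrane; Ki determined by a previously described method, taken as the mean of at least three experiments.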

[5] = Binding affinity for Inositol 1,4,5-trisphosphate kinase
Outline: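 Crude rat brain Ins(1,4,5)P3 3-kinase; inhibition of [3H]Ins(1,4,5)P3 phosphorylation measured; Km for Ins(1,4,5)P3 0.6 μM; Ki determined by a previously described method.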

Homo sapiens [6] = species: Homo sapiens; test: as §1; outline: as §2
Homo sapiens [7] = species: Homo sapiens; test: Tested for Ca+2 potency in human neuroblastoma cells; format: functional
Outline: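 Ca2+ release from intracellular stores measured in electrically permeabilized human neuroblastoma cells; potency expressed as EC50.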

Which Ki [1] does the source give for OC1C(O)C(OP(O)(O)=S)C(OP(O)(O)=S)C(O)C1OP(O)(O)=S (configuration not stated) here?
Its Ki is 0.5 µM.

Which Ki [1] does the source give for OC1C(OP(O)(O)=S)C(O)C(OP(O)(O)=S)C(O)C1OP(O)(O)=S (configuration not stated) here?
Its Ki is 0.43 µM.

For O=C(O)C(COP(=O)(O)O)OP(=O)(O)O (configuration not stated), which Ki [2] is on record?
The Ki was 350 µM and 978 µM.

For O=P(O)(O)O[C@H]1[C@H](O)[C@@H](OP(=O)(O)O)[C@H](O)[C@@H](OP(=O)(O)O)[C@H]1O, which Ki [3] is on record?
Its Ki is 45 µM.

With OC1C(O)C(OP(O)(O)=S)C(OP(O)(O)=S)C(O)C1OP(O)(O)=S (stereo in doubt) as the compound, how does the Ki [4] read?
Its Ki is 1.7 µM.

And the Ki [5]?
Its Ki is 1.46 µM.

Which Ki [2] does the source give for OC1C(O)C(OP(O)(O)=S)C(OP(O)(O)=S)C(O)C1OP(O)(O)=S (stereo in doubt; 24) here?
Its Ki is 0.3 µM.

What about the Ki [5] of the same compound?
The Ki was 247 µM.

With O=P(O)(O)O[C@@H]1[C@H](O)[C@H](O)[C@@H](OP(=O)(O)O)[C@H](OP(=O)(O)O)[C@H]1O [INS(1,4,5)P3] as the compound, how does the Ki [2] read?
Its Ki is 124 µM.

And the Km (Homo sapiens [6])?
Its Km is 40 µM.

And the Ki [3]?
Its Ki is 39 µM.

What about the EC50 (Homo sapiens [7]) of the same compound?
Its EC50 is 0.12 µM.
